Experimental data pooled from the literature.
Read-out: cell growth or viability

`COc1cc2c3c(n(CCCNC(C)C)c(=O)c2cc1OC)-c1nc2c(cc1C3=O)OCO2` has an IC50 of 317 nM (AMO1; MTS; 72 h).
For `C[C@@H]1CC[C@@H]([C@](O)(CNCc2ccc(F)cc2)COCc2ccc(F)cc2)[C@H](OCc2ccc(F)cc2)C1`, the inhibition was 97.2% (MCF7; MTT; 30 µM, 72 h).
The viability of `CC(=O)Nc1ccc(Oc2nnc(-c3ccc(Cl)cc3)c3ccccc23)cc1` is reported as 5.75% (MCF7; MTT; 10 µM, 24 h).
`CCN1[C@@H](C(=O)NC23CCC(C(=O)O)(CC2)CC3)[C@H](c2cccc(Cl)c2F)[C@]2(C(=O)Nc3cc(Cl)ccc32)C12CCCCC2` gave an IC50 of 106 nM (SJSA-1; resazurin; 72 h).
For `O=C(Nc1ccc(Oc2nnc(-c3ccc(Cl)cc3)c3ccccc23)cc1)c1cccc([N+](=O)[O-])c1`, the cell death was 83% (MCF7; MTT; 0.312 µM).
With `CC(=O)Nc1ccc(/C(C)=N/N=c2\sc(C(C)=O)nn2-c2ccc(C)cc2)cc1` the viability was 21.2% (MCF7; MTT; 5 µM).
The inhibition of `C[C@@H]1CC[C@@H]([C@](C)(O)CNCc2cccc(F)c2)[C@H](OCc2ccccc2)C1` is reported as 72.7% (MCF7; MTT; 10 µM, 72 h).
`C=C(F)C(=O)N1CCN(c2nc(OC[C@@H]3CCCN3C)nc3c2CCN(c2cccc4cccc(Cl)c24)C3)C[C@@H]1CC#N` has an IC50 of 3400 nM (NCI-H441; ATP luminescence).
For `Cc1c(C(=O)O)ccc2c3n(nc12)[C@@H]1[C@H](C3)N(CC2CC2)[C@@]2(C(=O)Nc3cc(Cl)ccc32)[C@H]1c1cccc(Cl)c1F`, the GI50 was 0.28 nM (A204).
With `COc1ccc(CNC[C@](O)(COCc2ccc(F)cc2)[C@@H]2CC[C@@H](C)C[C@H]2OCc2ccc(F)cc2)cc1` the inhibition was 98.4% (MCF7; MTT; 30 µM, 72 h).
With `CC(=O)c1nn(-c2ccccc2Cl)/c(=N/N=C(\C)c2ccc(NC(=O)c3ccccc3)cc2)s1` the viability was 6.34% (MCF7; MTT; 1.25 µM).
The viability of `CC(=NNC(=O)c1ccccc1O)c1ccc(Nc2nnc(-c3ccc(Cl)cc3)c3ccccc23)cc1` is reported as 90.3% (MCF7; MTT; 1.25 µM, 24 h).
For `C[C@@H]1CC[C@@H]([C@](C)(O)Cn2cnc3ccccc32)[C@H](OCc2ccccc2)C1`, the inhibition was 98.3% (MCF7; MTT; 30 µM, 72 h).
The viability of `CCOC(=O)c1nn(-c2cccc(Cl)c2)/c(=N/N=C(\C)c2ccc(NC(=O)c3ccccc3)cc2)s1` is reported as 2.41% (MCF7; MTT; 10 µM).
`C[C@@H]1CC[C@@H]([C@](O)(CNCc2ccccc2)COCc2ccccc2)[C@H](OCc2ccccc2)C1` gave an inhibition of 84.1% (MCF7; MTT; 10 µM, 72 h).
For `CC(=NNC(=O)c1ccccc1Br)c1ccc(Nc2nnc(-c3ccc(Cl)cc3)c3ccccc23)cc1`, the viability was 31.3% (MCF7; MTT; 1.25 µM, 24 h).
For `CCOC(=O)c1nn(-c2cccc(Cl)c2)/c(=N/N=C(\C)c2ccc(NC(=O)c3ccc(Cl)cc3)cc2)s1`, the viability was 21.9% (MCF7; MTT; 0.156 µM).
For `COc1cc2c3c(n(CCCn4ccnc4)c(=O)c2cc1OC)-c1nc2c(cc1C3=O)OCO2`, the IC50 was 804 nM (AMO1; MTS; 72 h).
With `CC1(C)CCC2(CC1)N[C@@H](C(=O)N[C@@H]1CC[C@@H](C(N)=O)OC1)[C@H](c1ccnc(Cl)c1F)[C@]21C(=O)Nc2cc(Cl)ccc21` the IC50 was 115 nM (SJSA-1; resazurin; 72 h).
`C[C@@H]1CC[C@@H]([C@@](O)(CNCc2ccccc2)COCc2ccc(F)cc2)[C@H](OCc2ccc(F)cc2)C1` gave an inhibition of 96.2% (MCF7; MTT; 10 µM, 72 h).
For `C=CC(=O)NC1CCN(c2ncc3ncnc(Nc4ccc(Oc5ccc6c(c5)ncn6C)c(C)c4)c3n2)CC1`, the EC50 was 5370 nM (HCC1954).
`COc1cc2c3c(n(CCCNCCO)c(=O)c2cc1OC)-c1nc2c(cc1C3=O)OCO2` gave an IC50 of 300 nM (THP-1; MTS; 72 h).
For `CC(=NNC(N)=S)c1ccc(Nc2nnc(-c3ccc(Cl)cc3)c3ccccc23)cc1`, the viability was 4.56% (MCF7; MTT; 0.625 µM, 24 h).
The GI50 of `O=C(NO)c1ccc(CNc2nc3cccc(-c4ccc5c(c4)OCO5)n3n2)cc1` is reported as 450 nM (SW-620; SRB).
The IC50 of `COc1cc2c3c(n(CCCN4CCOCC4)c(=O)c2cc1OC)-c1nc2c(cc1C3=O)OCO2` is reported as 1320 nM (THP-1; MTS; 72 h).
`Cc1noc2c1-c1ccccc1C(c1ccc(Cl)cc1)=N[C@H]2CC(N)=O` gave an IC50 of 377 nM (THP-1; ATP luminescence; 72 h).
With `CC(=O)c1nn(-c2ccc(C)cc2)/c(=N/N=C(\C)c2ccc(NC(=O)c3ccccc3)cc2)s1` the viability was 5.3% (MCF7; MTT; 1.25 µM).
`O=C(C=Cc1ccccc1)Nc1ccc(Oc2nnc(-c3ccc(Cl)cc3)c3ccccc23)cc1` gave a cell death of 91.9% (MCF7; MTT; 10 µM).
`C[C@@H]1CC[C@@H]([C@@](O)(CNCc2cccc3ccccc23)COCc2ccccc2)[C@H](OCc2ccccc2)C1` has an inhibition of 90.7% (MCF7; MTT; 30 µM, 72 h).
`CC(=NNC(=O)c1ccc(N)cc1)c1ccc(Nc2nnc(-c3ccc(Cl)cc3)c3ccccc23)cc1` gave a cell death of 56% (MCF7; MTT; 0.625 µM).
With `CCNCCCn1c2c(c3cc(OC)c(OC)cc3c1=O)C(=O)c1cc3c(nc1-2)OCO3` the IC50 was 184 nM (AMO1; MTS; 72 h).
